Screening data (PubChem)
C2C12 statin: suppressors of simvastatin-induced myotoxicity in C2C12 myotubes; ATP luminescence, 48 h; scaled: DMSO 0, geranylgeraniol control 100; rescue of ATP level, % at 7.49 µM; 0.78% of 330,000 active; AID 602340;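 active = mean ATP rescue above about 67%, or every replicate alone reaching that limit, limit read from the data, passing the limit was not always enough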;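 also: myotubes were challenged with 10 µM simvastatin during compound exposure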
FN deposit inh: fibronectin deposition inhibition | 0.086% of 350,000 active | AID 743247 | inhibition, % at 12.6 µM | AH1F fibroblasts, Alexa488-fibronectin deposition fluorescence, overnight;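 active = mean inhibition across replicates of 30% or more, regardless of how many single replicates reach that level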;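 also: positive control wells lacked labelled fibronectin entirely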
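Assay system: AH1F fibroblast monolayer, labelled fibronectin deposition. Amount: 10000 cells per well. Also added: labelled fibronectin 24 nM. Compound: single-point pinned compound. Incubation: cell attachment 1 h, compound and FN exposure overnight. Detection: fluorescence after three HBSS washes, excitation 485 nm, emission 525 nm. Read-out: inhibition of fibronectin deposition signal.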
FGF22 binding-1: binders of recombinant human FGF22 by thermal shift | Q9HCT0 | SYPRO orange fluorescence; percent of sucrose octasulfate shift, DMSO zero | activity (Tm shift, normalised), % at 9.99 µM | 1.5% of 340,000 active | AID 651658;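 active = mean Tm shift, scaled 0 neutral to 100 positive control, at about 1.3% or above, every replicate too, limit read from the data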
Target sequence (Q9HCT0 whole entry, looked up): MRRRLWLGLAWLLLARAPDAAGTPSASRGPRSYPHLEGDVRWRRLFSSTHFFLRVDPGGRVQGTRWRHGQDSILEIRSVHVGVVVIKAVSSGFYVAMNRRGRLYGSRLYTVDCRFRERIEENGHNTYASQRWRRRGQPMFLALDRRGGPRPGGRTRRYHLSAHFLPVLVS
SIRT5 block: inhibitors of human sirtuin-5 desuccinylase. Q9NXA8. 1.1% of 330,000 active. inhibition, % at 15 µM. Purified SirT5, succinyl-peptide AMC, trypsin-coupled fluorescence; in the data active = inhibition above about 15%
Target sequence (Q9NXA8 whole entry, looked up): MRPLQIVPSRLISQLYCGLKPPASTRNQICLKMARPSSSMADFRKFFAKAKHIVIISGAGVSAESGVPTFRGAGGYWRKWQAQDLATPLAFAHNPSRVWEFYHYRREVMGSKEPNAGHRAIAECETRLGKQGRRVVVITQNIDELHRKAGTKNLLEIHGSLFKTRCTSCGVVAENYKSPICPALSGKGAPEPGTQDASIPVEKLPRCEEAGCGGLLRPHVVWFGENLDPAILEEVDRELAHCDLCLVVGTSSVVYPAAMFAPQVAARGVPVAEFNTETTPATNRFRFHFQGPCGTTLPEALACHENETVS
E-selectin induc: E-selectin induction on HUVECs. 0.37% of 260,000 active. activation, % at 7.58 µM. HUVEC E-selectin immunofluorescence imaging; normalized: neutral wells 0, TNF-alpha wells 100. AID 686992;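 active = mean E-selectin-positive cell signal at least 10% of the positive control, reached in at least 60% of replicates, without over 20% cell loss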
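System: HUVEC, human umbilical vein endothelial cells; quantity: 3,000 cells/well; buffer or medium: EGM-2 medium, gelatin-coated wells; dosing: single-point compound dose; detection: immunofluorescence imaging; evaluation: % PE-positive cells; benchmarks: TNF-alpha, DMSO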
Ecoli rRNA inh: selective bacterial rRNA inhibition in E. coli | GFP signal change (wild-type ribosome), % (concentration not given with the values) | 1.6% of 350,000 active | E. coli WT GFP vs humanized-ribosome RFP mutants, fluorescence, 24 h; active compounds read low; DMSO median 0, no signal -100 | AID 720706;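 active = significant combined selectivity score with lowered wild-type GFP, culture density cut under 30%, mutant RFP and density less affected; inactive = any of these conditions unmet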
FGF22 binding-2: binds human FGF22 shifting its melting temperature; shares compounds with FGF22 binding-1; recombinant FGF22 thermal shift, SYPRO orange fluorescence; thermal shift activity, °C (ΔTm) at 38 µM; 2% of 1,000 active; AID 720646;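 active = fitted rise in melting shift crosses a set limit at or below the top valid dose tested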
FGF22 TSA: FGF22 (human) binding by thermal shift. 50 tested, under 10 active. Thermal shift assay, SYPRO orange, melting temperature shift. Tm shift (activity), % at 38 µM. shares compounds with FGF22 binding-1;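 active = compounds whose fitted dose curve of melting temperature shift rises past a set threshold within the tested doses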
TSA no protein: compound-only SYPRO artifact for FGF22 binders | compound-only SYPRO orange thermal shift counter-screen, no protein | AC50, µM (series often up to 38 µM) | shares compounds with FGF22 binding-1 | 2% of 1,000 active;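 active = rising signal whose fitted curve reaches the 0.54 level within the top valid dose, showing a melting point, actives reach about 13 µM in these data; inactive = the rest, including activity in the opposite direction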; also: value is where the raw curve crosses a fixed level and not half-maximal
An asterisk follows results filed as active; i = inactive; nt = no result given; ! = not confirmed by another sample; [ ] = remark or other dose. Shown are actives, neighbours in structure and some others; about 4% of the full set was active somewhere.

SMILES | C2C12 statin | FN deposit inh | FGF22 binding-1 | SIRT5 block | E-selectin induc | Ecoli rRNA inh | FGF22 binding-2 | TSA no protein | others
O=C(N[C@@H]1CC[C@H](CCNS(=O)(=O)c2ccc(F)cc2)O[C@@H]1CO)C1CCC1 | -2.0 | -1.0 | -0.1 | 2.3 | 0.3 | -2.0 | nt | nt
COC(=O)c1cn(NC(=O)Cc2ccccc2OC)c(=O)c2ccccc12 | -4.3 | -3.9 | 2.1* | 0.4 | 4.1 | -3.6 | 0.046 | i
O=C(NNC(=O)c1ccccc1O)c1ccc(NS(=O)(=O)c2ccc(F)c(F)c2)cc1 | nt | 4.2 | 1.8* | -6.3 | 0.0 | -14.2 | -0.036 | i
COc1ccc(S(=O)(=O)N(C)C[C@@H]2Oc3ccc(NC(=O)Nc4ccc(F)cc4)cc3C(=O)N([C@@H](C)CO)C[C@H]2C)cc1 | -52.1 | nt | 0.2 | 7.0 | 0.0 | -5.7 | nt | nt
C[C@@H]1CN([C@@H](C)CO)C(=O)c2cc(Br)cnc2O[C@H]1CN(C)C(=O)C1CC1 | 5.0 | 2.0 | 2.4*! | 5.3 | -0.1 | 1.6 | 0.093 | i
O=C(N[C@H]1CC[C@@H](CCNS(=O)(=O)c2ccc(F)cc2)O[C@H]1CO)C1CCCC1 | -0.8 | nt | 9.7* | -0.4 | -0.9 | -3.3 | 0.119[42 µM] | i
Cc1noc(C)c1S(=O)(=O)Nc1ccc2c(c1)C(=O)N([C@@H](C)CO)C[C@@H](C)[C@H](CN(C)C(=O)Nc1ccc3c(c1)OCO3)OCCCC[C@H](C)O2 | nt | nt | -0.4 | -1.0 | -0.1 | -3.4 | nt | nt
O=C(N[C@@H]1CC[C@@H](CCn2cc(C3(O)CCCC3)nn2)O[C@@H]1CO)c1ccccc1F | 5.9 | -1.7 | 0.0 | -2.6 | 1.1 | 1.6 | nt | nt
C[C@@H]1CCCCO[C@@H](CN(C)C(=O)Nc2ccccc2)[C@H](C)CN([C@H](C)CO)C(=O)c2cc(NC(=O)Nc3ccc(F)cc3)ccc2O1 | nt | nt | -0.1 | 1.5 | 0.1 | -4.2 | nt | nt
O=C(c1ccccc1)N1C[C@@H]2[C@H](c3ccccc31)[C@H](CO)N2Cc1ccccc1F | 5.5 | nt | nt | -1.2 | 0.5 | -9.0 | nt | nt
O=C(NC1CCC1)[C@H]1[C@H](CO)[C@H]2Cn3c(cccc3=O)[C@@H]1N2CC1CCCC1 | nt | nt | nt | -1.0 | -0.3 | 3.1 | nt | nt
OC[C@H]1[C@@H](c2ccc(-c3cccnc3)cc2)[C@H]2CN(Cc3ccccn3)CCCCN21 | -8.7 | -8.8 | 1.7* | -1.3 | -0.2 | 0.7 | -0.064 | i
CC(C)CC#Cc1ccc([C@H]2[C@@H](CO)N3C(=O)CN(C(=O)Nc4cc(F)ccc4F)C[C@@H]23)cc1 | nt | -8.8 | 0.1 | 8.4 | 1.3 | -16.5 | nt | nt
COCC(=O)N1CC2(C1)[C@@H](c1ccccc1)[C@@H](CO)N2C(=O)NC1CCCC1 | nt | -4.9 | 1.4* | nt | 0.7 | -3.0 | 0.001 | i
CC(=O)Nc1ccc(S(=O)(=O)N2CCN(Cc3ccccn3)CC2)cc1 | -25.8 | -6.8 | nt | nt | nt | nt | nt | nt
CC(C)CC(=O)n1sc(NC(=O)c2ccccc2)nc1=O | 4.8 | nt | 2.5* | -2.5 | nt | -4.0 | 0.022 | i
COc1ccc(NS(=O)(=O)c2ccc(Cl)c(N)c2)cc1Br | 9.0 | -1.1 | 1.3* | -2.2 | nt | -58.9 | -0.06 | i
Clc1ccc(Nc2ccc(NCc3ccccc3)nn2)cc1 | nt | 5.0 | 2.3* | 3.8 | -0.1 | -56.2 | 0.014 | i | FGF22 TSA=0.0
C[C@@H]1CN([C@@H](C)CO)C(=O)c2cc(NS(=O)(=O)c3cccs3)ccc2O[C@@H](C)CCCCO[C@@H]1CN(C)C(=O)Nc1ccc(C(F)(F)F)cc1 | nt | nt | -0.3 | nt | 0.4 | 0.5 | nt | nt
C[C@H]1CCCCO[C@@H](CN(C)C(=O)Nc2ccc(C(F)(F)F)cc2)[C@@H](C)CN([C@@H](C)CO)C(=O)c2cc(NC(=O)Nc3ccccc3)ccc2O1 | nt | 6.1 | -0.1 | 0.7 | 0.3 | -0.4 | nt | nt
COc1cnn(-c2cccc(C)c2)c(=O)c1Cl | -1.7 | 1.3 | 0.0 | -1.8 | 0.3 | 0.4 | nt | nt
COc1ccc(S(=O)(=O)N(C)C[C@@H]2OCCCC[C@H](C)Oc3ccc(NC(=O)CCC(F)(F)F)cc3C(=O)N([C@@H](C)CO)C[C@@H]2C)cc1 | nt | nt | 0.4 | 3.1 | 0.1 | -1.3 | nt | nt
O=C(NCC[C@@H]1CC[C@H](NC(=O)C2CCOCC2)[C@H](CO)O1)Nc1ccc(Cl)cc1 | -1.2 | nt | 1.4* | 0.5 | 0.2 | -7.5 | 0.011[42 µM] | i
O=C(Nc1nc(-c2ccccn2)cs1)c1cc2ccccc2o1 | 16.3 | 3.5 | 1.6* | -1.4 | nt | -53.6 | -0.224 | i
COc1ccc(CCNC(=S)N2CCC(C(N)=O)CC2)cc1 | 7.8 | 2.2 | 0.7 | -1.6 | nt | 7.5 | nt | nt
SMILES | C2C12 statin | FN deposit inh | FGF22 binding-1 | SIRT5 block | E-selectin induc | Ecoli rRNA inh | FGF22 binding-2 | TSA no protein | others
CCS(=O)(=O)N1CC2(CN(Cc3ccccc3F)[C@H](CO)c3c2c2ccc(OC)cc2n3C)C1 | nt | nt | -0.2 | -4.1 | 1.2 | -4.0 | nt | nt
O=C(C1CC1)N1CC(=O)N2[C@H](CO)[C@H](c3ccc(C#CC4CCCC4)cc3)[C@@H]2C1 | nt | -16.9 | nt | -6.9 | 0.1 | 3.7 | nt | nt
C[C@H]1CN([C@@H](C)CO)C(=O)c2cc(NC(=O)CCCN(C)C)ccc2O[C@H]1CN(C)Cc1ccccc1 | -2.9 | nt | 0.0 | 1.3 | -0.2 | 3.3 | nt | nt
O=S(=O)(c1ccc(F)cc1)N1CCN(C(=S)NCCc2ccccc2)CC1 | nt | 13.1 | 0.1 | -2.5 | nt | 2.6 | nt | nt
CN(Cc1c(C(=O)N/N=C/c2ccc(O)cc2)nnn1-c1nonc1N)c1ccccc1 | -1.8 | -1.3 | 1.9* | 6.4 | 8.5 | -27.3* | -0.027 | i | FGF22 TSA=-0.1
O=C(Nc1ccccc1)N[C@H]1CC[C@@H](CCn2cc(-c3ccccc3F)nn2)O[C@H]1CO | nt | nt | nt | -4.7 | -0.5 | -4.9 | nt | nt
CCOC(=O)c1sc(CS(=O)(=O)c2ccc(Cl)cc2)nc1C | 15.8 | 7.7 | -0.1 | -6.2 | nt | 9.8 | nt | nt
